Laboratory results: ChEMBL document CHEMBL1649368, “Novel isatinyl thiosemicarbazones derivatives as potential molecule to combat HIV-TB co-infection” (Eur J Med Chem, 2011)
≈ marks a conversion by molar mass, not a printed value.

Key:
[1] = system: Human immunodeficiency virus 1; test: Antiviral activity against HIV1 3B infected in human MT4 cells assessed as protection against virus-induced cytopathogenicity after 5 days by microtiter plate analysis; assay type: functional, organism-based; conditions: Human immunodeficiency virus 1, 3B, MT4, 120 h
How it was run: (§1)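 MT-4 cells were grown in RPMI-1640 DM with 10% heat-inactivated calf serum and gentamicin. HIV-1 IIIB (100 CCID50) or mock infection was run in parallel with compounds in triplicate, at 37 °C and 5% CO2 for 5 days. Viability was read by MTT spectrophotometry. EC50 was the 50% reduction in virus cytopathic effect; CC50 was the 50% loss of mock-infected cell viability.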

[2] = Cytotoxicity against human MT4 cells after 5 days by spectrophotometry; assay type: cell-based; how it was run: as §1
[3] = system: Mycobacterium tuberculosis; test: Antimycobacterial activity against Mycobacterium tuberculosis H37Ra by agar dilution method; assay type: functional
How it was run: (§2)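 Log-phase MTB was tested by agar dilution on Middlebrook 7H11 with OADC, following NCCLS guidance. MIC was the lowest concentration giving complete growth inhibition, determined in triplicate.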

[4] = system: Mycobacterium tuberculosis; test: Antimycobacterial activity against Mycobacterium tuberculosis H37Ra assessed as inhibition of bacterial growth in log phase by agar dilution method; assay type: functional; how it was run: as §2
[5] = system: Mycobacterium tuberculosis; test: Antimycobacterial activity against Mycobacterium tuberculosis H37Ra assessed as inhibition of bacterial growth in dormant phase; assay type: functional
How it was run: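 MTB grown in 7H9 with glycerol, OADC and Tween 80 at 37 °C with rolling to OD600 ~0.6, then washed and held in PBS 6 weeks at 37 °C. Starved cells (~1×10^7 in 1 mL PBS) were exposed to compounds in DMSO at various concentrations for 7 days with shaking. After washing, dilutions were plated on antibiotic-free 7H11 and counted after 4 weeks. MIC was complete growth inhibition, in triplicate.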

Row | Compound | EC50 [1] [µM] | CC50 at 120 h [2] [µM] | MIC [3] [µM] | MIC [4] [µM] | MIC [5] [µM]
1 | CCN(CC)CN1C(=O)/C(=N\NC(=S)NOC)c2cc(Cl)ccc21 | 58.4 | 454 | 16.9 (≈ 6.25 µg/mL) | – | –
2 | COc1ccc(N2CCN(CN3C(=O)/C(=N\NC(=S)NO)c4cc(Cl)ccc43)CC2)cc1 | 21.3 | 279 | 13.2 (≈ 6.25 µg/mL) | – | –
3 | O=C1/C(=N\NC(=S)NO)c2cc(Cl)ccc2N1CN1CCOCC1 | 35.1 | 348 | 6.11 (≈ 2.26 µg/mL) | – | –
4 | CONC(=S)N/N=C1\C(=O)N(CN2CCOCC2)c2ccc(C)cc21 | 45.1 | 365 | 4.29 (≈ 1.56 µg/mL) | – | –
5 | CO[C@H]1/C=C/O[C@@]2(C)Oc3c(C)c(O)c4c(O)c(c(/C=N/N5CCN(C)CC5)c(O)c4c3C2=O)NC(=O)/C(C)=C\C=C\[C@H](C)[C@H](O)[C@@H](C)[C@@H](O)[C@@H](C)[C@H](OC(C)=O)[C@@H]1C [RIFAMPIN] | – | – | – | 0.12 (≈ 0.0988 µg/mL) | 15.2 (≈ 12.5 µg/mL)
6 | CCN(CC)CN1C(=O)/C(=N\NC(=S)NO)c2cc(Cl)ccc21 | 121 | 562 | 70.3 (≈ 25 µg/mL) | – | –
7 | CONC(=S)N/N=C1\C(=O)N(CN2CCN(c3c(F)cc4c(=O)c(C(=O)O)cn(C5CC5)c4c3OC)CC2C)c2ccc(Cl)cc21 (stereo unspecified) | 7.14 | 164 | 0.3 (≈ 0.202 µg/mL) | – | –
8 | O=C1/C(=N\NC(=S)NO)c2cc(F)ccc2N1CN1CCOCC1 | 61.4 | 465 | 4.41 (≈ 1.56 µg/mL) | – | –
9 | COc1ccc(N2CCN(CN3C(=O)/C(=N\NC(=S)NO)c4cc(C)ccc43)CC2)cc1 | 15 | 321 | 13.8 (≈ 6.25 µg/mL) | – | –
10 | CONC(=S)N/N=C1\C(=O)N(CN(C)C)c2ccc(F)cc21 | 37.8 | 560 | 9.62 (≈ 3.13 µg/mL) | – | –
11 | CONC(=S)N/N=C1\C(=O)N(CN2CCN(c3cc4c(cc3F)c(=O)c(C(=O)O)cn4C3CC3)CC2)c2ccc(Cl)cc21 | 11 | 143 | 0.64 (≈ 0.402 µg/mL) | – | –
12 | Cc1ccc2c(c1)/C(=N/NC(=S)NO)C(=O)N2CN(C)C | 113 | 651 | 81.3 (≈ 25 µg/mL) | – | –
13 | NNC(=O)c1ccncc1 [ISONIAZID] | – | – | – | 0.36 (≈ 0.0494 µg/mL) | 182 (≈ 25 µg/mL)
14 | CCN(CC)CN1C(=O)/C(=N\NC(=S)NO)c2cc(C)ccc21 | 57.6 | 534 | 11.8 (≈ 3.97 µg/mL) | – | –
15 | CONC(=S)N/N=C1\C(=O)N(CN2CCOCC2)c2ccc(Cl)cc21 | 28.4 | 322 | 4.06 (≈ 1.56 µg/mL) | – | –
16 | CONC(=S)N/N=C1\C(=O)N(CN2CCN(c3ccc(OC)cc3)CC2)c2ccc(F)cc21 | 12.7 | 276 | 6.14 (≈ 2.9 µg/mL) | – | –
17 | COc1c(N2CCN(CN3C(=O)/C(=N\NC(=S)NO)c4cc(C)ccc43)C(C)C2)c(F)cc2c(=O)c(C(=O)O)cn(C3CC3)c12 (stereo unspecified) | 11.1 | 276 | 0.63 (≈ 0.402 µg/mL) | – | –
18 | CN(C)CN1C(=O)/C(=N\NC(=S)NO)c2cc(F)ccc21 | 47.2 | 599 | 10.1 (≈ 3.13 µg/mL) | – | –
19 | COc1c(N2CCN(CN3C(=O)/C(=N\NC(=S)NO)c4cc(F)ccc43)C(C)C2)c(F)cc2c(=O)c(C(=O)O)cn(C3CC3)c12 (stereo unspecified) | 4.18 | 206 | 0.16 (≈ 0.103 µg/mL) | – | –
20 | CONC(=S)N/N=C1\C(=O)N(CN2CCN(c3ccccc3)CC2)c2ccc(C)cc21 | 17.3 | 276 | 12.4 (≈ 5.42 µg/mL) | – | –
21 | CONC(=S)N/N=C1\C(=O)N(CN2CCN(c3ccc(OC)cc3)CC2)c2ccc(Cl)cc21 | 13.1 | 221 | 12.8 (≈ 6.25 µg/mL) | – | –
22 | CN(C)CN1C(=O)/C(=N\NC(=S)NO)c2cc(Cl)ccc21 | 130 | 610 | 76.3 (≈ 25 µg/mL) | – | –
23 | Cc1ccc2c(c1)/C(=N/NC(=S)NO)C(=O)N2CN1CCOCC1 | 93.6 | 572 | 8.96 (≈ 3.13 µg/mL) | – | –
24 | O=C(O)c1cn(C2CC2)c2cc(N3CCN(CN4C(=O)/C(=N\NC(=S)NO)c5cc(Cl)ccc54)CC3)c(F)cc2c1=O | 33.4 | 229 | 2.54 (≈ 1.56 µg/mL) | – | –
25 | CCn1cc(C(=O)O)c(=O)c2cc(F)c(N3CCN(CN4C(=O)/C(=N\NC(=S)NO)c5cc(Cl)ccc54)C(C)C3)c(F)c21 (stereo unspecified) | 23.2 | 209 | 1.23 (≈ 0.78 µg/mL) | – | –
26 | CONC(=S)N/N=C1\C(=O)N(CN2CCN(c3ccccc3)CC2)c2ccc(F)cc21 | 18.1 | 227 | 7.07 (≈ 3.13 µg/mL) | – | –
